In one test the target is T1, TGF-beta receptor type-1 (Homo sapiens, UniProt P36897).
T1 sequence (P36897 whole entry): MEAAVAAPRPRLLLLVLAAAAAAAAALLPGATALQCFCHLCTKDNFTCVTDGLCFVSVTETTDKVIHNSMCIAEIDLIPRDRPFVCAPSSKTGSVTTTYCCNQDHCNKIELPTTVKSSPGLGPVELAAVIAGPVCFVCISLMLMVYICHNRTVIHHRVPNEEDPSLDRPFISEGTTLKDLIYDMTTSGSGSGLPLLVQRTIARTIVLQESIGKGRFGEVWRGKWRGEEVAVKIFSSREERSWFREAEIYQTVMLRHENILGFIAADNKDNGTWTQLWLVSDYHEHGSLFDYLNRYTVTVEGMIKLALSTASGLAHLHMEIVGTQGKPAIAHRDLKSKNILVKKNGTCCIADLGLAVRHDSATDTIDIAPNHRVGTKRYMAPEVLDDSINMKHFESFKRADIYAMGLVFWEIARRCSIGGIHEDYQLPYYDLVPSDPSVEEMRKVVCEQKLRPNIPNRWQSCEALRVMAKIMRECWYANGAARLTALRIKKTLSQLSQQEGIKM
Briefly: (§1) Inhibition of TGFBR1 (unknown origin) by LanthaScreen TR-FRET assay. Put shortly:
(§2)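 Outsourced SelectScreen profiling using a LanthaScreen TR-FRET binding format, in which a tight-binding tracer is displaced from the kinase.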
(In TR-FRET formats the signal depends on donor and acceptor labels being close together.)

Test [1] has as its target T2, Bone morphogenetic protein receptor type-2 (Homo sapiens) (UniProt Q13873).
T2 sequence (whole entry): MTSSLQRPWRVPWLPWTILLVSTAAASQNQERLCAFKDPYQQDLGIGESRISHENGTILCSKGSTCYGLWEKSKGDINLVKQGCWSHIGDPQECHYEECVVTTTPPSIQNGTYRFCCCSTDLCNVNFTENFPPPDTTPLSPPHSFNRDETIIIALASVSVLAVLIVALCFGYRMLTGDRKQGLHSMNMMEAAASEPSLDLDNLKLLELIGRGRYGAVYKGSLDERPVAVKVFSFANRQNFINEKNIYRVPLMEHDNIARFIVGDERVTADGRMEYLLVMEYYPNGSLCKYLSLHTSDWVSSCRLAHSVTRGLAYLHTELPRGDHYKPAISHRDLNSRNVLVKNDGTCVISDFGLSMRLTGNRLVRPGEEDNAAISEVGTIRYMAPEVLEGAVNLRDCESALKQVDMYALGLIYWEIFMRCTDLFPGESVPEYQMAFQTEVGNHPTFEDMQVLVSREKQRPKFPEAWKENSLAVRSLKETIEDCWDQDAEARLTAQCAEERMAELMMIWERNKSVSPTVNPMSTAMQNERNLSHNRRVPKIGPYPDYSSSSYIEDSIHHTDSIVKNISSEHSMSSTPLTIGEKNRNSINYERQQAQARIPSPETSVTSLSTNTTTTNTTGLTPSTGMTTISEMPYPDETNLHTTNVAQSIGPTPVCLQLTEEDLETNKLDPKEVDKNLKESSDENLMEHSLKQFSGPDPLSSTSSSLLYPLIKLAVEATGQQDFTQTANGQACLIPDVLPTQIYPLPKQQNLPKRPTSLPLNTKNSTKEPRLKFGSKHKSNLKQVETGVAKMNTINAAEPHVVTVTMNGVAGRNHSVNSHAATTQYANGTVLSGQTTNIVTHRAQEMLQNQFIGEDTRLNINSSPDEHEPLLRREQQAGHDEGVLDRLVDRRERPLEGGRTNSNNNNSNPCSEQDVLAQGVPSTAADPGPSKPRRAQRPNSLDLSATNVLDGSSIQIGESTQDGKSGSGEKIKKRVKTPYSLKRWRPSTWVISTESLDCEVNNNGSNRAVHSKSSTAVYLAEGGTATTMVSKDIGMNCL
Kind of test: Inhibition of human BMPR2 at 1 uM by DiscoveRx Kinomescan method. Put shortly: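 Outsourced KINOMEscan panel of 403 kinases, with compound at 1 μM.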

Test [2] addresses T3, TGF-beta receptor type-1 (Homo sapiens) (UniProt P36897).
T3 sequence (whole entry): T1 sequence (P36897 whole entry)
The description is as §1. Summed up:
as §2

Test [3] addresses T4, Activin receptor type-1 (Homo sapiens) (UniProt Q04771).
T4 sequence (whole entry): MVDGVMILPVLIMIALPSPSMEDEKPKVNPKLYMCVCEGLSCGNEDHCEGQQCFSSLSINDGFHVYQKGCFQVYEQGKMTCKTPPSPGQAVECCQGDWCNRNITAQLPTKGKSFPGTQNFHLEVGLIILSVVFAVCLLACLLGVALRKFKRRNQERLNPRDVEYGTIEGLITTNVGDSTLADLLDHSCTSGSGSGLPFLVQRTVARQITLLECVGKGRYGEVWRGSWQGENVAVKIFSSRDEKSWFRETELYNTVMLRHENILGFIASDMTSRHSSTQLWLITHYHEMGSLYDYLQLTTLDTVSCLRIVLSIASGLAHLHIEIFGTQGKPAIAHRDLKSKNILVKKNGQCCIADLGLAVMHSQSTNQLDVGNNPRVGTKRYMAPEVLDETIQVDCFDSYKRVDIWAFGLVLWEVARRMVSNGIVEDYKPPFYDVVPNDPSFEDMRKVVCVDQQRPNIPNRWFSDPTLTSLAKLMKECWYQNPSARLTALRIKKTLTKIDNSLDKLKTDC
Briefly: Inhibition of ACVR1 (unknown origin) by LanthaScreen TR-FRET assay. Put shortly: as §2

Active and inactive are the calls of the source. The rule behind the calls is not given here.

As usually defined, the IC50 is the point on the concentration scale where inhibition reaches its midpoint. A low value points to greater potency in that assay. Turning to `CNC(=O)[C@@H]1CC[C@@H](n2c(-c3ccc4cnccc4c3)nc3ccc(C(=O)NCc4cccc(C(N)=O)c4)cc32)C1`, the IC50 on TGF-beta receptor type-1 is > 1000 nM. In addition, the inhibition entry in test [1] is “Active”.

For `NC(=O)c1cccc(CNC(=O)c2ccc3nc(-c4ccc5cnccc5c4)n(C4CCCC4)c3c2)c1`, the IC50 on TGF-beta receptor type-1 was > 1000 nM.

In the case of `COc1cnc(Nc2cccc(S(N)(=O)=O)c2)nc1N1CCN(c2ccccc2)C(=O)C1`, the inhibition entry in test [2] and in test [3] was “inactive” throughout.

Turning to `CNC(=O)CCc1ccc(C(=O)NCc2cccc(N3CCN(c4nc(Nc5cccc(S(N)(=O)=O)c5)ncc4OC)CC3)c2)cc1`, the inhibition entry in test [2] is “inactive”.

(Values after ChEMBL document CHEMBL5316332 (J Med Chem, 2023).)
